DAGLB inh: DAGLB lipase inhibitors, primary screen, biochemical, fluorescence, HTS; Diacylglycerol lipase-beta (Homo sapiens), Q8NCG7; HEK293T DAGLB membrane lysate, EnzChek fluorogenic substrate; inhibition, % at 5.17 µM; hit rate 0.059% among 340,000; in the data active = inhibition above about 34%;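 also: 0% = enzyme with vehicle and 100% = wells lacking enzyme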
Tn6 DDE FP: inhibitors of Tn6 peptide binding to fibrin DD(E), primary screen, biochemical, fluorescence polarization, human fibrin, Tn6 probe; Fibrin DD(E) TRITC-Tn6 fluorescence polarization displacement; inhibition, % at 8.3 µM; hit rate 0.21% among 370,000; AID 720509, 2013;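 active = inhibition above a per-campaign cutoff: mean of compounds within control limits plus 3 SD, cut at about 15% in these data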;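 also: 0% = median of all compound wells on the plate and 100% = blocking peptide control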
Target sequence (P02675 whole entry, looked up): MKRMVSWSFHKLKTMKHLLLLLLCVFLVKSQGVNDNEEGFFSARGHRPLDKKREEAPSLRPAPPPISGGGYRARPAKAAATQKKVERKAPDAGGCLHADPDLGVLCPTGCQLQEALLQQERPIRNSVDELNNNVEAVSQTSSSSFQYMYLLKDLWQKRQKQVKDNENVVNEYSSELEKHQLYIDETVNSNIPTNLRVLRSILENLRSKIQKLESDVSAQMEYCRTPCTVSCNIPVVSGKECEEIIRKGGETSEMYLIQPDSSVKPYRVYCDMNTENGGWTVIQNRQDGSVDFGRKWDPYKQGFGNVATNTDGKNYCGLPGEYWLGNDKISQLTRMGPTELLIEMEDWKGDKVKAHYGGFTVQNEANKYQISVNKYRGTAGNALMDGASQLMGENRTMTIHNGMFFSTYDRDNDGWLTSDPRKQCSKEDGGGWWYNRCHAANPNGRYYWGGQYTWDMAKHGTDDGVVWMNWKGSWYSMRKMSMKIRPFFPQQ
Tn7 DDE FP: inhibitors of Tn7 peptide binding to fibrin DD(E), primary screen, biochemical, fluorescence polarization, human fibrin, Tn7 probe; Fibrinogen beta chain (Homo sapiens), P02675; inhibition, % at 8.3 µM; hit rate 0.13% among 370,000; AID 720508, 2013; FP displacement of FITC-Tn7 peptide from fibrin DD(E); 0% = median of compound wells per plate;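 active = inhibition above the mean of compounds falling within the control limits plus 3 SD of them, cut at about 14% in these data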;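 also: 0% = plate median of compound wells and 100% = 10 µM Aha-Tn7 peptide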
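Assay system: human fibrin DD(E) protein / Input: 2 µM fibrin DD(E) / Benchmarks: high control of 10 µM Aha-Tn7 peptide / Measured by: fluorescence polarization of the labelled Tn7 tracer / Medium: Tris buffer with calcium and detergent, pH 7.8 / Timing: 10 min compound pre-incubation, 3 h probe incubation at room temperature / Repeats: one replicate per compound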
PolyA inhibitor: polyadenylation inhibitors in yeast reporter cells, primary screen, luminescence, S. cerevisiae | S. cerevisiae SKY197-pL101 polyadenylation reporter, beta-gal luminescence; efflux-impaired pdr1/pdr3 knockout yeast; score 100 = 6 SD above DMSO | activity score, % at 12 µM | hit rate 0.02% among 300,000;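 active = lowest replicate activity score at least 50, where 100 means six control SD above control mean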;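 also: yeast exposed to compound for 9 h at 30 °C; higher score means more reporter readthrough which indicates perturbed polyadenylation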
MT1-MMP act inh: blockers of MT1-MMP proenzyme processing, primary screen, HT1080 RFP-PRO-GFP cells, GFP/RFP fluorescence | GFP/RFP ratio fluorescence, overnight; percent of plate control window, DMSO zero | GFP/RFP ratio change, % at 20 µM | hit rate 0.061% among 360,000;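 active = GFP/RFP ratio change of at least 30% with cell ATP level not reduced by more than half and red fluorescence within 50% of control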
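Assay system: HT1080 RFP-PRO-GFP cells | Dosing: 20 µM single dose, 1% DMSO | Incubation: Cells overnight before dosing, compound overnight, 37 °C, 5% CO2 | Evaluation: GFP/RFP fluorescence ratio | Control set: DMSO-only wells and HT1080 RFP-L50D-GFP cell wells as references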
SKN-1 inh: suppressors of acrylamide-induced Pgst-4::GFP reporter in worms, primary screen, SKN-1 inhibitor project, whole organism, uHTS, GFP/RFP fluorescence ratio, strain VP596. C. elegans VP596 Pgst-4::GFP/RFP ratio, 24 h. inhibition, % at 21.8 µM. hit rate 0.49% among 360,000. AID 624304, 2012;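 active = interference check ratio from 0.5 to 1.5 plus GFP to RFP signal ratio inhibition reaching or exceeding a fixed threshold, cut at about 30% in these data, passing the limit was not always enough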
MT1-MMP conf: MT1-MMP activation inhibitors, hit retest, confirmation, single concentration, fluorescence, HT1080 RFP-PRO-GFP cells; shares compounds with MT1-MMP act inh; GFP and RFP fluorescence ratio, overnight; inhibition, % at 20 µM; hit rate 10% among 200;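 active = inhibition of at least 50% in the primary cell screen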
Tn6 DDE ctr: DD(E)-Tn6 binding inhibition, counter-screen; shares compounds with Tn6 DDE FP; Fibrin DD(E), TRITC-Tn6 fluorescence polarization displacement; 0% = median of compound wells, not DMSO; inhibition, % at 8.3 µM; hit rate 2% among 680; AID 720621;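 active = inhibition above the mean of test compounds lying between the control limits plus 3 SD of those, cut at about 14% in these data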;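 also: 0% = median of compound wells and 100% = wells with Aha-Tn7 blocking peptide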
DDE Tn6 confirm: inhibitors of Tn6 peptide binding to fibrin DD(E), confirmation, biochemical, fluorescence polarization, human fibrin, Tn6 probe; shares compounds with Tn6 DDE FP; FP displacement of TRITC-Tn6 peptide from DD(E); 0% = per-plate median of test wells; inhibition, % at 8.3 µM; hit rate 10% among 680; AID 720631, 2013;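 active = inhibition above the mean of compounds lying within the control limits plus 3 SD, cut at about 16% in these data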;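 also: 100% = high control wells holding a competing inhibitor peptide at 10 µM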
* = called active by the depositor; / = not tested or not shown. An excerpt weighted towards active compounds, which were near 0.9% of everything screened.

SMILES	DAGLB inh	Tn6 DDE FP	Tn7 DDE FP	PolyA inhibitor	MT1-MMP act inh	SKN-1 inh	MT1-MMP conf	others
CC(C)(C)c1ccc(S(=O)(=O)NCC(=O)N2CCN(c3ncccn3)CC2)cc1	/	1.6	0.6	/	/	/	/
O=C(O)c1cccc(N2C(=O)c3cc([N+](=O)[O-])cc4cc([N+](=O)[O-])cc(c34)C2=O)c1	5.7	-9.6	2.2	20.2	41.9*	-0.6	28.4
CC(=O)N1CCN(C(=O)CN2C(=O)CC(C)(C)S(=O)(=O)c3ccccc32)CC1	/	-3.5	3.7	/	/	/	/
Cc1cc2ccccc2n1CCNC(=O)Cc1cccc2ccccc12	-59.3	46.2*	-0.5	12.3	42.8*	56.0	1.8	Tn6 DDE ctr=11.5;DDE Tn6 confirm=9.1
COc1cc2ccccc2cc1C(=O)O	1.9	-10.6	3.7	1.2	2.3	-19.0	/
Cc1cc(=O)[nH]c(SCC(=O)Nc2ccc(F)c(F)c2)n1	/	-1.5	-1.4	/	/	/	/
CCOc1cc(/C=C2\C(=O)N(c3nc(-c4ccc(Br)cc4)cs3)N=C2c2ccccc2)ccc1O	33.2	/	/	0.3	62.9*	13.7	6.9
CCN1C(=O)/C(=C/C=C2/Sc3ccc4ccccc4c3N2CCO)SC1=S	0.4	-0.9	-8.4	8.5	28.7	31.3	/
Cc1cccc(N=Nc2c(O)[nH]c3ccc(Br)cc23)c1	0.8	-5.6	0.8	-10.5	-6.8	19.9	/
C=C1N(C)c2cc([N+](=O)[O-])c(N)cc2C1(C)C	13.2	-1.2	1.9	-6.9	36.4*	2.5	13.4
CN(c1cc2c(c3c1ccn3C)C1CCC2C1)C1CCCCC1 (centres undefined)	/	-1.7	-0.8	/	34.9*	10.2	1.2
Cc1ccccc1-c1nnc(-c2cccs2)o1	-8.0	7.5	-3.5	6.6	-5.3	23.3	/
CC(=O)c1ccc(N2CCN(C(=O)c3ccc(S(=O)(=O)NCc4ccco4)cc3)CC2)cc1	0.7	0.6	0.7	/	6.3	23.4	/
Cc1cc(C)cc(N(CC(=O)NC2CCC(C)CC2)S(=O)(=O)c2ccc(Br)s2)c1 (centres undefined)	/	11.1	-5.2	/	/	/	/
Cc1nn(-c2ccccc2)c2c1C(c1ccc(O)c(O)c1)N1C(=N2)C(Nc2ccccc2)=Nc2ccccc21 (centres undefined)	3.4	-4.4	-3.6	-20.0	3.4	24.8	/
CN(CC(=O)Nc1cc([N+](=O)[O-])ccc1Cl)Cc1ccc(Br)cc1	-7.0	6.5	3.2	7.2	35.9*	-2.4	6.2
O=S(=O)(O)c1cc(O)c(N=Nc2ccc(O)cc2O)c2ccccc12	32.3	5.0	-0.3	/	64.4*	88.2	50.1*
COC(=O)c1ccc2c(c1)C(C)(C)C(/C=C/c1ccc(OC)c(OC)c1OC)=[N+]2C	7.2	129.5*	-29.3	-9.8	50.7*	45.9*	19.9	Tn6 DDE ctr=-10.9;DDE Tn6 confirm=-16.7
Cc1cc2ccccc2n1CCNC(=O)c1ccc(Br)o1	6.7	17.0*	-4.5	-18.3	37.3*	37.2*	4.1	Tn6 DDE ctr=-3.2;DDE Tn6 confirm=12.2

Bioassay records from PubChem.
